One may read the Kd as the equilibrium constant for the complex coming apart.

For test [1], the system named is BpeGReg. The test can be described thus: Ligand binding kinetics and affinity of BpeGReg. The arrangement: species or system Bordetella pertussis. The following applies: 25°C, 100 mM NaPi, pH 7.5. The procedure, abridged: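 His-tagged protein purified by Co2+-affinity, used at 2–5 µM. O2 kon by flash photolysis at 436 or 414 nm with 64–1024 µM O2. O2 koff by stopped-flow at 436 nm, oxy protein mixed with 1 mM dithionite. CO kon by photolysis at 419 nm with 30–480 µM CO. CO koff: 3.5 µM CO-bound protein (20 µM CO) displaced by 500 µM NO at 423 nm. NO kon by photolysis at 435 nm with 15–60 µM NO. Rates taken from linear kobs-versus-ligand plots over ≥4 concentrations.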

In the next test the target is HemAT-Bs. The following applies: ref Zhang et al.[22], cited from earlier work.
In test [2] the target is sperm-whale myoglobin (SWMb). The following applies: ref Springer et al.[23], cited from earlier work.
The test system of test [3] is BpeGReg. As to the kind of experiment: Enzymatic diguanylate cyclase assay. Type of test: biochemical, Bordetella pertussis.

Where two headings read alike, the source gives them in different places.

Take `[C-]#[O+]` [CO, carbon-monoxide]: the CO koff in the test with BpeGReg [1] was 0.056 s⁻¹; with HemAT-Bs, 0.067 s⁻¹; in test [2], 0.019 s⁻¹. Besides, the Kd on HemAT-Bs (read-out: CO Kd) is 200 nM; in test [2] (read-out: CO Kd), 37 nM.

In the case of `O=O` [O2, oxygen], the O2 koff was 4.5 s⁻¹ in the test on BpeGReg [1] and 15 s⁻¹ in test [2]. For the same molecule, the figures for the Kd (at BpeGReg [1] (read-out: O2 Kd); in test [2] (read-out: O2 Kd)) were 640 nM and 880 nM, respectively. Also, the “drop in activity in the absence of O2” value in the test with BpeGReg [3] (5 µM BpeGReg in air (Fe(II)O2) vs anaerobic (Fe(II)), 500 µM GTP, PDE-coupled) amounted to 13 fold. For the same molecule, the “rate of O2-bound BpeGReg relative to unliganded ferrous form” value in the test on BpeGReg [3] (PDE-coupled assay) is reported as 10 times. The “initial rate of c-di-GMP production by O2-bound BpeGReg” value in the test on BpeGReg [3] (PDE-coupled assay, 500 µM GTP) was determined as 2.5 min⁻¹. Further, the “c-di-GMP production by liganded state of BpeGReg” value with BpeGReg [3] (compared to the unliganded, CO- and NO-bound forms, HPLC-MS and TLC) is on record as “highest amount of c-di-GMP per mole of protein”.

In the case of `Nc1nc2c(ncn2[C@@H]2O[C@@H]3COP(=O)(O)O[C@H]4[C@@H](O)[C@H](n5cnc6c(=O)[nH]c(N)nc65)O[C@@H]4COP(=O)(O)O[C@H]3[C@H]2O)c(=O)[nH]1` [c-di-GMP, bis-(3’–5’)-cyclic diguanosine monophosphate], the “effect on BpeGReg-catalyzed reaction” value in the test on BpeGReg [3] (20 µM c-di-GMP added at start, 1 µM oxy-BpeGReg, 500 µM GTP) was “strongly inhibited”.

The record behind these values is publication PMC4301737 (Journal of molecular biology, 2009).
